Measured values taken from ChEMBL document CHEMBL1914423, “New imidazo[2,1-b]thiazole derivatives: synthesis, in vitro anticancer evaluation, and in silico studies” (Eur J Med Chem, 2011).

What was measured:
UACC-257 = assay: Anticancer activity against human UACC257 cells assessed as cell growth at 10^-5 M after 48 hrs by SRB assay; type: functional; conditions: UACC-257, 48 h, read-out: Activity
Outline: (§1)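 NCI-60 single-dose screen: cells in RPMI 1640 with 5% FBS and 2 mM L-glutamine, plated at 5000–40,000 cells/well by doubling time, and preincubated 24 h at 37 °C. Compound given at one concentration from DMSO stock. Cells TCA-fixed and SRB-stained, absorbance at 515 nm. Percent growth relative to time-zero and untreated controls; inhibition % = 100 − growth %.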

SK-MEL-2 = assay: Anticancer activity against human SK-MEL-2 cells assessed as cell growth at 10^-5 M after 48 hrs by SRB assay; type: functional; conditions: SK-MEL-2, 48 h, read-out: Activity
SF-539 = assay: Anticancer activity against human SF539 cells assessed as cell growth at 10^-5 M after 48 hrs by SRB assay; type: functional; conditions: SF-539, 48 h, read-out: Activity
UACC-62 = assay: Anticancer activity against human UACC62 cells assessed as cell growth at 10^-5 M after 48 hrs by SRB assay; type: functional; conditions: UACC-62, 48 h, read-out: Activity; outline: as §1
SW-620 = assay: Anticancer activity against human SW620 cells assessed as cell growth at 10^-5 M after 48 hrs by SRB assay; type: functional; conditions: SW-620, 48 h, read-out: Activity; outline: as §1
SK-MEL-28 = assay: Anticancer activity against human SK-MEL-28 cells assessed as cell growth at 10^-5 M after 48 hrs by SRB assay; type: functional; conditions: SK-MEL-28, 48 h, read-out: Activity
HCC 2998 = assay: Anticancer activity against human HCC2998 cells assessed as cell growth at 10^-5 M after 48 hrs by SRB assay; type: functional; conditions: HCC 2998, 48 h, read-out: Activity
Outline: (§2)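 NCI-60 single-dose screen at one concentration. Cells grown in RPMI 1640 with 5% FBS and 2 mM L-glutamine, plated at 5000–40,000 cells/well, and pre-incubated 24 h at 37 °C in 5% CO2 before DMSO-dissolved drug was added. Cells fixed with TCA, SRB-stained, absorbance read at 515 nm. Percent growth calculated against time-zero and untreated control plates.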

NCI-H322M = assay: Anticancer activity against human NCI-H322M cells assessed as cell growth at 10^-5 M after 48 hrs by SRB assay; type: functional; conditions: read-out: Activity
OVCAR-4 = assay: Anticancer activity against human OVCAR4 cells assessed as cell growth at 10^-5 M after 48 hrs by SRB assay; type: functional; conditions: OVCAR-4, 48 h, read-out: Activity
MDA-MB-435 = assay: Anticancer activity against human MDA-MB-435 cells assessed as cell growth at 10^-5 M after 48 hrs by SRB assay; type: functional; conditions: MDA-MB-435, 48 h, read-out: Activity
HT-29 = assay: Anticancer activity against human HT-29 cells assessed as cell growth at 10^-5 M after 48 hrs by SRB assay; type: functional; conditions: HT-29, 48 h, read-out: Activity; outline: as §2
NCI-H522 = assay: Anticancer activity against human NCI-H522 cells assessed as cell growth at 10^-5 M after 48 hrs by SRB assay; type: functional; conditions: NCI-H522, 48 h, read-out: Activity
MDA-MB-231 = assay: Anticancer activity against human MDA-MB-231 cells assessed as cell growth at 10^-5 M after 48 hrs by SRB assay; type: functional; conditions: MDA-MB-231, 48 h, read-out: Activity; outline: as §2
M14 = assay: Anticancer activity against human M14 cells assessed as cell growth at 10^-5 M after 48 hrs by SRB assay; type: functional; conditions: M14, 48 h, read-out: Activity; outline: as §2
RXF 393 = assay: Anticancer activity against human RXF393 cells assessed as cell growth at 10^-5 M after 48 hrs by SRB assay; type: functional; conditions: RXF 393, 48 h, read-out: Activity
HCT-116 = assay: Anticancer activity against human HCT116 cells assessed as cell growth at 10^-5 M after 48 hrs by SRB assay; type: functional; conditions: HCT-116, 48 h, read-out: Activity; outline: as §2
SN12C = assay: Anticancer activity against human SN12C cells assessed as cell growth at 10^-5 M after 48 hrs by SRB assay; type: functional; conditions: read-out: Activity
RPMI-8226 = assay: Anticancer activity against human RPMI8226 cells assessed as cell growth at 10^-5 M after 48 hrs by SRB assay; type: functional; conditions: RPMI-8226, 48 h, read-out: Activity
Malme-3M = assay: Anticancer activity against human MALME-3M cells assessed as cell growth at 10^-5 M after 48 hrs by SRB assay; type: functional; conditions: read-out: Activity; outline: as §2
MOLT-4 = assay: Anticancer activity against human MOLT4 cells assessed as cell growth at 10^-5 M after 48 hrs by SRB assay; type: functional; conditions: MOLT-4, 48 h, read-out: Activity
[1] = Antiproliferative activity against human A375P cells after 48 hrs by MTT assay; type: functional, cell-based
Outline: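 A375P cells in DMEM with 10% FBS at 37 °C, 5% CO2. Seeded at 5×10³ cells/well, held 24 h, then treated with 12-point 3-fold serial dilutions for 48 h. Viability by MTT reduction. IC50 values are means of triplicate experiments.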

ACHN = assay: Anticancer activity against human ACHN cells assessed as cell growth at 10^-5 M after 48 hrs by SRB assay; type: functional; conditions: read-out: Activity; outline: as §2
T47D = assay: Anticancer activity against human T47D cells assessed as cell growth at 10^-5 M after 48 hrs by SRB assay; type: functional; conditions: read-out: Activity; outline: as §1
OVCAR-3 = assay: Anticancer activity against human OVCAR3 cells assessed as cell growth at 10^-5 M after 48 hrs by SRB assay; type: functional; conditions: OVCAR-3, 48 h, read-out: Activity
BT-549 = assay: Anticancer activity against human BT549 cells assessed as cell growth at 10^-5 M after 48 hrs by SRB assay; type: functional; conditions: BT-549, 48 h, read-out: Activity; outline: as §2
UO-31 = assay: Anticancer activity against human UO31 cells assessed as cell growth at 10^-5 M after 48 hrs by SRB assay; type: functional; conditions: UO-31, 48 h, read-out: Activity; outline: as §1
HL-60(TB) = assay: Anticancer activity against human HL-60(TB) cells assessed as cell growth at 10^-5 M after 48 hrs by SRB assay; type: functional; conditions: HL-60, 48 h, read-out: Activity
Outline: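 NCI-60 single-dose screen. Cells in RPMI 1640 with 5% FBS and 2 mM L-glutamine were plated at 5000–40,000 cells/well and preincubated 24 h at 37 °C before one compound concentration. Time-zero plates were TCA-fixed at drug addition. For suspension cells, settled cells were fixed with cold TCA, then SRB-stained and read at 515 nm. Percent growth was calculated from time-zero, control and treated absorbances.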

CAKI-1 = assay: Anticancer activity against human Caki1 cells assessed as cell growth at 10^-5 M after 48 hrs by SRB assay; type: functional; conditions: CAKI-1, 48 h, read-out: Activity; outline: as §2
IGROV-1 = assay: Anticancer activity against human IGROV1 cells assessed as cell growth at 10^-5 M after 48 hrs by SRB assay; type: functional; conditions: IGROV-1, 48 h, read-out: Activity; outline: as §2

For `COc1cccc(-c2nc3sccn3c2-c2ccnc(NCCNC(=O)c3cccc(C(F)(F)F)c3)n2)c1`, which growth at 10 µM (UACC-257) is on record?
Its growth at 10 µM is 78.4%.

And the growth at 10 µM (SK-MEL-2)?
Its growth at 10 µM is 77%.

What about the growth at 10 µM (SF-539) of the same compound?
Its growth at 10 µM is 88.3%.

What about the growth at 10 µM (UACC-62) of the same compound?
The growth at 10 µM was 30.1%.

And the growth at 10 µM (SW-620)?
Its growth at 10 µM is 103%.

What about the growth at 10 µM (SK-MEL-28) of the same compound?
Its growth at 10 µM is 75.9%.

And the growth at 10 µM (HCC 2998)?
The growth at 10 µM was 87.1%.

What about the growth at 10 µM (NCI-H322M) of the same compound?
Its growth at 10 µM is 102%.

And the growth at 10 µM (OVCAR-4)?
The growth at 10 µM was 89%.

What about the growth at 10 µM (MDA-MB-435) of the same compound?
The growth at 10 µM was 38.8%.

What about the growth at 10 µM (HT-29) of the same compound?
The growth at 10 µM was 49.8%.

What about the growth at 10 µM (NCI-H522) of the same compound?
Its growth at 10 µM is 48.8%.

What about the growth at 10 µM (MDA-MB-231) of the same compound?
The growth at 10 µM was 77.6%.

What about the growth at 10 µM (M14) of the same compound?
The growth at 10 µM was 46.5%.

And the growth at 10 µM (RXF 393)?
Its growth at 10 µM is 60.5%.

What about the growth at 10 µM (HCT-116) of the same compound?
Its growth at 10 µM is 56.9%.

And the growth at 10 µM (SN12C)?
Its growth at 10 µM is 65.2%.

What about the growth at 10 µM (RPMI-8226) of the same compound?
Its growth at 10 µM is 25.8%.

What about the growth at 10 µM (Malme-3M) of the same compound?
The growth at 10 µM was 50.8%.

What about the growth at 10 µM (MOLT-4) of the same compound?
The growth at 10 µM was 48%.

What about the IC50 [1] of the same compound?
The IC50 was 4.8 µM.

And the growth at 10 µM (ACHN)?
The growth at 10 µM was 49.5%.

And the growth at 10 µM (T47D)?
Its growth at 10 µM is 46.7%.

And the growth at 10 µM (OVCAR-3)?
The growth at 10 µM was 76%.

And the growth at 10 µM (BT-549)?
Its growth at 10 µM is 78.1%.

And the growth at 10 µM (UO-31)?
The growth at 10 µM was 39.5%.

What about the growth at 10 µM (HL-60(TB)) of the same compound?
The growth at 10 µM was 83.6%.

What about the growth at 10 µM (CAKI-1) of the same compound?
The growth at 10 µM was 50.6%.

What about the growth at 10 µM (IGROV-1) of the same compound?
The growth at 10 µM was 53.4%.
